Experimental findings from ChEMBL document CHEMBL3286381 (J Med Chem, 2014) are described below.

Calls of active or inactive are those of the source. The calls are words filed in the database; no cut-off is given here.

Assay [1] concerns the target T1, Ectonucleotide pyrophosphatase/phosphodiesterase family member 1 (Homo sapiens) (UniProt P22413).
T1 sequence (whole entry): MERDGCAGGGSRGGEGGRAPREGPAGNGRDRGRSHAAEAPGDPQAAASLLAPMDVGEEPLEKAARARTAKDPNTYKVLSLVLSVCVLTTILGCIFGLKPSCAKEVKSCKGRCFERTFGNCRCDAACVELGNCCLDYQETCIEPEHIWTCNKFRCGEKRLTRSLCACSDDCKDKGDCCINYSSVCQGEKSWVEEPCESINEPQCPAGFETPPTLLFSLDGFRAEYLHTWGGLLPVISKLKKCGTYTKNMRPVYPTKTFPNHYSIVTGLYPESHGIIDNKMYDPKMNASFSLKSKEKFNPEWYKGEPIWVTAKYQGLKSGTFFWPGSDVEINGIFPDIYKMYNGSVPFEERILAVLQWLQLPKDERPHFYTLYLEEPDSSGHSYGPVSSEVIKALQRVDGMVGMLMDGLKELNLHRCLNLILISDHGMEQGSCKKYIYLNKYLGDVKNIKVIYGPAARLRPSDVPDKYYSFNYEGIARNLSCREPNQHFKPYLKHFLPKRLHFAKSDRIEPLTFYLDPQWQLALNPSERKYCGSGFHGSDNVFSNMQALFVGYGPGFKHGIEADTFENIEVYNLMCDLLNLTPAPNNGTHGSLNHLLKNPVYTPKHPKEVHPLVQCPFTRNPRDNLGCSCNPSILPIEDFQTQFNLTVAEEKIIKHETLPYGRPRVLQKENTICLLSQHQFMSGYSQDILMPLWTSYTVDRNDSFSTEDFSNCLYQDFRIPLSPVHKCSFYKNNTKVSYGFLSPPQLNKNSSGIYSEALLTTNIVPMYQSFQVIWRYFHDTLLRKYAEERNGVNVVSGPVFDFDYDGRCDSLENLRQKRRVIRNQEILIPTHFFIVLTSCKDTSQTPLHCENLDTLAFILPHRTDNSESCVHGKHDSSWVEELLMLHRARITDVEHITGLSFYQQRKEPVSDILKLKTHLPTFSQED
Kind of assay: Inhibition of human NPP1 using ATP as substrate at 100 uM after 20 mins by reversed-phase HPLC analysis.

Assay [2] deals with T2, Ectonucleoside triphosphate diphosphohydrolase 3 (Homo sapiens) (UniProt O75355).
T2 sequence (whole entry): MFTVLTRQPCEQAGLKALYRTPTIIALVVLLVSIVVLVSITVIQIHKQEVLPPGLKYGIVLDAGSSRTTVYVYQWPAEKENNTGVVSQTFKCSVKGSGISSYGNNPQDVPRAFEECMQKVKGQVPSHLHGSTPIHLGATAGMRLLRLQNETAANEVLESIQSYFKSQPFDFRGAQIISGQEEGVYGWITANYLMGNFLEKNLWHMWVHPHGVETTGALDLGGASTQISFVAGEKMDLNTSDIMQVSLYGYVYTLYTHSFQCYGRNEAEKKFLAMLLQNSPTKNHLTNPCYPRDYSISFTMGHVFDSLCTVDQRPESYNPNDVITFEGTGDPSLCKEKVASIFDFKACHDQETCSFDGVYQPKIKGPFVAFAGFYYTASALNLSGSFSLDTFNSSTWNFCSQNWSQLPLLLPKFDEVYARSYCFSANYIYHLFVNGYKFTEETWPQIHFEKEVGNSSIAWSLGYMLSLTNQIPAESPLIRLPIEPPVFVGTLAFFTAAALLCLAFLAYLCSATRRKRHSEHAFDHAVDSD
Kind of assay: Inhibition of human NTPDase-3 using ATP as substrate assessed as inorganic phosphate release at 100 uM after 15 mins relative to control. The gist of the method: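 Protein extracts are from COS-7 cells transiently transfected with human NTPDase1, 2, 3 or 8. Extract is preincubated for 3 min at 37 °C in Tris–Ringer buffer (pH 7.3). […] Three experiments in triplicate.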

In assay [3] the target is T3, Ectonucleotide pyrophosphatase/phosphodiesterase family member 1 (Homo sapiens, UniProt P22413).
T3 sequence (P22413 whole entry): T1 sequence (whole entry)
Kind of assay: Mixed type inhibition of human NPP1 using pNP-TMP as substrate after 20 mins by Dixon and Cornish-Bowden method. The gist of the method:
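Human NPP1 (COS-7 lysate) is tested with pNP-TMP hydrolysis at 37 °C in pH 8.5 Tris buffer, reading p-nitrophenol at […]. Substrate is 25, 50 and 100 μM, and inhibitor is 0, 25, 50 and 100 μM. Inhibition type, Ki and Ki′ (EIS complex dissociation constant) come from Dixon and Cornish–Bowden plots of three independent experiments.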

Assay [4] concerns the target T4, P2Y purinoceptor 11 (Homo sapiens) (UniProt Q96G91).
T4 sequence (whole entry): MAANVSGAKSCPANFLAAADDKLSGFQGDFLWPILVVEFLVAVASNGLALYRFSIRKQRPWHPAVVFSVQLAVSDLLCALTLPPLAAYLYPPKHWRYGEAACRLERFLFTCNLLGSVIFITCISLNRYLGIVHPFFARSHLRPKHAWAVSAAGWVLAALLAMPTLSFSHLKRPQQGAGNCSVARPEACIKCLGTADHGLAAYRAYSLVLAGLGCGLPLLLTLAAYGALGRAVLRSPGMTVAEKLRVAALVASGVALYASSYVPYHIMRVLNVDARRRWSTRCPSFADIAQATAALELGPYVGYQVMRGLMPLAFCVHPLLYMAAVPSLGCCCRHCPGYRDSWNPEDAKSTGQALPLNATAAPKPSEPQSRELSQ
Kind of assay: Agonist activity at human P2Y11 receptor expressed in human 1321N1 cells assessed as increase of intracellular calcium level after 30 mins using fura-2 AM by fluorescence assay relative to ATP. The format is functional, cell-based.

By inhibition is commonly meant how much of the control response was suppressed. The IC50 is the concentration that gives 50% inhibition. Read a low IC50 as inhibition by little substance. As usually defined, the Ki is the dissociation constant of the complex between target and ligand, obtained from inhibition or displacement. High values mean lower affinity, low ones higher affinity. In the case of `Nc1ncnc2c1ncn2[C@@H]1O[C@H](CO[P@](O)(=S)OP(=O)(O)CP(=O)(O)O)[C@@H](O)[C@H]1O`, the inhibition entry in assay [1] is “Active”. Besides, the inhibition in assay [2] came out at 26.8%. In assay [3], this compound came in with an IC50 of 16.3 µM and a Ki of 4.5 µM.
Turning to `Nc1ncnc2c1ncn2[C@@H]1O[C@H](COP(=O)(O)CP(=O)(O)OP(O)(O)=S)[C@@H](O)[C@H]1O`, the inhibition entry in assay [1] is “Active”. The inhibition in assay [2] stood at 40.2%. For the same compound, in assay [4], the fold change (FC) was 6.7.
With `Nc1ncnc2c1ncn2[C@@H]1O[C@H](CO[P@@](O)(=S)OP(=O)(O)CP(=O)(O)O)[C@@H](O)[C@H]1O`, the inhibition entry in assay [1] is “Active”. Also, the inhibition in assay [2] was 24%. Besides, in assay [3], the IC50 came out at 18.7 µM and the inhibitory constant (Ki) worked out at 1.3 µM. In addition, the fold change (FC) in assay [4] was determined as 7.4.
As to `Nc1ncnc2c1ncn2[C@@H]1O[C@H](CO[P@](O)(=S)OP(=O)(O)C(Cl)(Cl)P(=O)(O)O)[C@@H](O)[C@H]1O`, the inhibition result in assay [1] is “Active”. For the same compound, the inhibition in assay [2] was determined as 21.8%. In assay [3], this compound had an IC50 of 0.6 µM and an inhibitory constant (Ki) of 0.685 µM.
On to `Nc1ncnc2c1ncn2[C@@H]1O[C@H](CO[P@@](O)(=S)OP(=O)(O)C(Cl)(Cl)P(=O)(O)O)[C@@H](O)[C@H]1O`, for which, in assay [1], the inhibition entry was “Active”. Moreover, in assay [2], the inhibition amounted to 18.7%. In assay [3], this compound showed an IC50 of 31.2 µM and a Ki of 15.2 µM. The fold change (FC) in assay [4] amounted to 2.2.
